Measurements from ChEMBL document CHEMBL4138284, “Biomimetic Stereoselective Sulfa-Michael Addition Leads to Platensimycin and Platencin Sulfur Analogues against Methicillin-Resistant Staphylococcus aureus” (J Nat Prod, 2018).

What was measured:
Type in all cases: functional
Staphylococcus aureus [1] = experiment: Antibacterial activity against methicillin-sensitive Staphylococcus aureus isolate 3 incubated overnight by agar dilution method
Summary of the method: (§1)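 MIC by agar dilution. Strains were grown overnight in LB broth and diluted, then about 10^4 CFU (2 μL spots) were spotted onto LB agar plates containing test compound at 0.5 to 8 μg mL−1 agar. Plates were incubated overnight at 37 °C and inspected for growth. Clinical MSSA and MRSA isolates came from local hospitals.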

Staphylococcus aureus [2] = experiment: Antibacterial activity against Staphylococcus aureus ATCC 29213 incubated overnight by agar dilution method; summary of the method: as §1
Staphylococcus aureus [3] = experiment: Antibacterial activity against methicillin-resistant Staphylococcus aureus isolate 6 incubated overnight by agar dilution method; summary of the method: as §1
Staphylococcus aureus [4] = experiment: Antibacterial activity against methicillin-resistant Staphylococcus aureus isolate 5 incubated overnight by agar dilution method; summary of the method: as §1
Staphylococcus aureus [5] = experiment: Antibacterial activity against methicillin-resistant Staphylococcus aureus isolate 7 incubated overnight by agar dilution method; summary of the method: as §1
Staphylococcus aureus [6] = experiment: Antibacterial activity against methicillin-resistant Staphylococcus aureus isolate 9 incubated overnight by agar dilution method; summary of the method: as §1
Staphylococcus aureus [7] = experiment: Antibacterial activity against methicillin-sensitive Staphylococcus aureus isolate 4 incubated overnight by agar dilution method; summary of the method: as §1
Staphylococcus aureus [8] = experiment: Antibacterial activity against methicillin-resistant Staphylococcus aureus isolate 8 incubated overnight by agar dilution method; summary of the method: as §1
Staphylococcus aureus [9] = experiment: Antibacterial activity against methicillin-sensitive Staphylococcus aureus isolate 2 incubated overnight by agar dilution method; summary of the method: as §1
Staphylococcus aureus [10] = experiment: Antibacterial activity against methicillin-resistant Staphylococcus aureus isolate 11 incubated overnight by agar dilution method; summary of the method: as §1
Staphylococcus aureus [11] = experiment: Antibacterial activity against methicillin-sensitive Staphylococcus aureus isolate 1 incubated overnight by agar dilution method; summary of the method: as §1
Staphylococcus aureus [12] = experiment: Antibacterial activity against methicillin-resistant Staphylococcus aureus isolate 10 incubated overnight by agar dilution method; summary of the method: as §1

Measured: MIC

C[C@]12C[C@]34C[C@@H]1C[C@H](O2)[C@H]3[C@](C)(CCC(=O)Nc1c(O)ccc(C(=O)O)c1O)C(=O)C[C@@H]4SC(=O)Cc1ccc(F)cc1
1 µg/mL: Staphylococcus aureus [7] | Staphylococcus aureus [9]
4 µg/mL: Staphylococcus aureus [5] | Staphylococcus aureus [10]
2 µg/mL: all other assays above

C[C@]12C[C@@]34C=CC(=O)[C@@](C)(CCC(=O)Nc5c(O)ccc(C(=O)O)c5O)[C@@H]3[C@H](C[C@@H]1C4)O2
0.5 µg/mL: Staphylococcus aureus [1] | Staphylococcus aureus [7] | Staphylococcus aureus [9] | Staphylococcus aureus [11] | Staphylococcus aureus [12]
1 µg/mL: all other assays above

CC(=O)NC[C@H]1CN(c2ccc(N3CCOCC3)c(F)c2)C(=O)O1 [LINEZOLID]
1 µg/mL: all assays above

C[C@]12C[C@]34C[C@@H]1C[C@H](O2)[C@H]3[C@](C)(CCC(=O)Nc1c(O)ccc(C(=O)O)c1O)C(=O)C[C@@H]4SC(=O)c1cccs1
2 µg/mL: Staphylococcus aureus [2] | Staphylococcus aureus [3] | Staphylococcus aureus [4] | Staphylococcus aureus [8]
8 µg/mL: Staphylococcus aureus [5]
1 µg/mL: all other assays above

C[C@]12C[C@]34C[C@@H]1C[C@H](O2)[C@H]3[C@](C)(CCC(=O)Nc1c(O)ccc(C(=O)O)c1O)C(=O)C[C@@H]4SC(=O)c1ccccc1C(F)(F)F
4 µg/mL: Staphylococcus aureus [10]
2 µg/mL: Staphylococcus aureus [2] | Staphylococcus aureus [5]
1 µg/mL: all other assays above

C[C@]12C[C@]34C[C@@H]1C[C@H](O2)[C@H]3[C@](C)(CCC(=O)Nc1c(O)ccc(C(=O)O)c1O)C(=O)C[C@@H]4SC(=O)c1cccc(C(F)(F)F)c1
2 µg/mL: Staphylococcus aureus [2] | Staphylococcus aureus [5] | Staphylococcus aureus [10]
0.5 µg/mL: Staphylococcus aureus [7]
1 µg/mL: all other assays above

C[C@]12C[C@]34C[C@@H]1C[C@H](O2)[C@H]3[C@](C)(CCC(=O)Nc1c(O)ccc(C(=O)O)c1O)C(=O)C[C@@H]4SC(=O)c1cccc(F)c1
2 µg/mL: Staphylococcus aureus [2] | Staphylococcus aureus [5] | Staphylococcus aureus [10]
1 µg/mL: all other assays above

C[C@]12C[C@]34C[C@@H]1C[C@H](O2)[C@H]3[C@](C)(CCC(=O)Nc1c(O)ccc(C(=O)O)c1O)C(=O)C[C@@H]4SC(=O)c1cc(C(F)(F)F)cc(C(F)(F)F)c1
2 µg/mL: Staphylococcus aureus [5]
not listed: Staphylococcus aureus [10]
1 µg/mL: all other assays above

C=C1C[C@@]23CCC1C[C@@H]2[C@](C)(CCC(=O)Nc1c(O)ccc(C(=O)O)c1O)C(=O)C[C@@H]3SC(=O)c1ccccc1 (single isomer, unassigned)
2 µg/mL: Staphylococcus aureus [3] | Staphylococcus aureus [4] | Staphylococcus aureus [6] | Staphylococcus aureus [8] | Staphylococcus aureus [10]
4 µg/mL: Staphylococcus aureus [2] | Staphylococcus aureus [5]
1 µg/mL: all other assays above

C=C1C[C@@]23C=CC(=O)[C@@](C)(CCC(=O)Nc4c(O)ccc(C(=O)O)c4O)[C@@H]2C[C@@H]1CC3 [PLATENCIN]
1 µg/mL: all assays above
